{"data": "Assay results collected from several papers", "organism": "Pseudomonas aeruginosa", "observed": "microbial growth", "note": "Lines come from different studies, so protocols differ."}
{"SMILES": "O=C(C=Cc1ccc(O)c(O)c1)Oc1ccccc1", "method": "broth dilution", "strain": "ATCC27853", "quantity": "MIC", "value": "8 µg/mL"}
{"SMILES": "Cc1[nH]c(C(=O)Nc2ccc(C(=O)NCC(=O)O)cc2N2CC[C@@H](N)C2)c(Cl)c1Cl.Cl", "method": "broth dilution", "strain": "ATCC27853", "quantity": "MIC", "value": "> 32 µg/mL"}
{"SMILES": "Nc1ccccc1OC(=O)C=Cc1ccc(O)c(O)c1", "method": "broth dilution", "strain": "ATCC27853", "quantity": "MIC", "value": "32 µg/mL"}
{"SMILES": "CC(C)(O/N=C(\\C(=O)N[C@@H]1C(=O)N2C(C(=O)[O-])=C(C[n+]3ccccc3)CS[C@H]12)c1csc(N)n1)C(=O)O", "method": "broth dilution", "strain": "ATCC27853", "time": "20 h", "quantity": "MIC", "value": "1 µg/mL"}
{"SMILES": "COc1cc(C=Nc2ccc([N+](=O)[O-])cc2)ccc1O", "method": "disc diffusion", "tested at": "2000 µg/mL", "time": "24 h", "quantity": "inhibition zone", "value": "14.2 mm"}
{"SMILES": "COc1cccc(C(=O)C#Cc2ccc(O)c(OC)c2)c1", "method": "absorbance", "tested at": "100 µM", "time": "24 h", "quantity": "activity vs control", "value": "82%"}
{"SMILES": "CC1(C)S[C@@H]2[C@H](NC(=O)[C@H](N)c3ccccc3)C(=O)N2[C@H]1C(=O)O", "method": "broth dilution", "strain": "ATCC27853", "quantity": "MIC", "value": "8 µg/mL"}
{"SMILES": "COc1cc(C#CC(O)CC(C)C)ccc1O (stereo not drawn)", "method": "absorbance", "tested at": "100 µM", "time": "24 h", "quantity": "activity vs control", "value": "93%"}
{"SMILES": "COc1cc(C=Nc2cccc(O)c2)ccc1O", "method": "disc diffusion", "tested at": "2000 µg/mL", "time": "24 h", "quantity": "inhibition zone", "value": "14.5 mm"}
{"SMILES": "CCCC(=O)C#Cc1ccc(O)c(OC)c1", "method": "absorbance", "tested at": "100 µM", "time": "24 h", "quantity": "activity vs control", "value": "94%"}
{"SMILES": "Cc1[nH]c(C(=O)Nc2ccc(C(=O)NCC(=O)O)cc2N2CC[C@@H](NC(=O)OC(C)(C)C)C2)c(Cl)c1Cl", "method": "broth dilution", "strain": "ATCC27853", "quantity": "MIC", "value": "> 32 µg/mL"}
{"SMILES": "O=C(O)c1cn(C2CC2)c2cc(N3CCNCC3)c(F)cc2c1=O", "strain": "ATCC27853", "quantity": "MIC", "value": "2 µM"}
{"SMILES": "Cc1[nH]c(C(=O)Nc2ccc(C(=O)NCC(=O)O)cc2N2CCN(C(=O)OC(C)(C)C)CC2)c(Cl)c1Cl", "method": "broth dilution", "strain": "ATCC27853", "quantity": "MIC", "value": "> 32 µg/mL"}
{"SMILES": "COc1cc(C#CC(=O)c2cccc(C)c2)ccc1O", "method": "absorbance", "tested at": "10 µM", "time": "24 h", "quantity": "activity vs control", "value": "98%"}
{"SMILES": "Cl.O=C(O)CNC(=O)c1ccc(NC(=O)c2cc(Br)c(Br)[nH]2)c(N2CCNCC2)c1", "method": "broth dilution", "strain": "ATCC27853", "quantity": "MIC", "value": "> 32 µg/mL"}
{"SMILES": "COc1cc(Cc2cnc(N)nc2N)cc(OC)c1OC", "method": "broth dilution", "strain": "ATCC27853", "quantity": "MIC", "value": "8 µg/mL"}
{"SMILES": "Cl.N[C@H]1CCN(c2cc(C(=O)NCC(=O)O)ccc2NC(=O)c2cc(Br)c(Br)[nH]2)C1", "method": "broth dilution", "strain": "ATCC27853", "quantity": "MIC", "value": "> 32 µg/mL"}
{"SMILES": "Cc1ccc(C(=O)C#Cc2ccc(F)c(F)c2)cc1", "method": "absorbance", "tested at": "100 µM", "time": "24 h", "quantity": "activity vs control", "value": "96%"}
